How the values were obtained:
[1] = test system: human colorectal adenocarcinoma cell line, HT-29; test: MTT cell viability assay on HT-29, 72 h exposure; assay type: cell-based; conditions: read-out: IC50 (±SD), HT-29, HT-29, 72 h of exposure
Method in brief: (§1)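 HT-29 was grown in McCoy's 5A with 10% FBS. MCF-7 was grown in MEM with 10% FBS and 0.01 mg/mL insulin. Both were kept at 37°C, 5% CO2, trypsinized at 70–80% confluency and seeded at 1.5×10^4 cells/well for 24 h. Cells were then exposed for 72 h to test compound in 5% DMSO/95% medium, with DMSO-medium controls. MTT was added as a 2.67 mg/mL solution for 2 h. Formazan was dissolved in 10% Triton X-100/isopropanol and read at A570 minus A620. IC50 came from a sigmoidal fit of viability vs log concentration, eight replicas, triplicate, ±SD.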

[2] = target: T1, apo-human transferrin (apo-hTf) (Homo sapiens, UniProt P02787); test: UV-Vis absorbance titration of apo-hTf; assay type: binding
T1 sequence (P02787 20-698): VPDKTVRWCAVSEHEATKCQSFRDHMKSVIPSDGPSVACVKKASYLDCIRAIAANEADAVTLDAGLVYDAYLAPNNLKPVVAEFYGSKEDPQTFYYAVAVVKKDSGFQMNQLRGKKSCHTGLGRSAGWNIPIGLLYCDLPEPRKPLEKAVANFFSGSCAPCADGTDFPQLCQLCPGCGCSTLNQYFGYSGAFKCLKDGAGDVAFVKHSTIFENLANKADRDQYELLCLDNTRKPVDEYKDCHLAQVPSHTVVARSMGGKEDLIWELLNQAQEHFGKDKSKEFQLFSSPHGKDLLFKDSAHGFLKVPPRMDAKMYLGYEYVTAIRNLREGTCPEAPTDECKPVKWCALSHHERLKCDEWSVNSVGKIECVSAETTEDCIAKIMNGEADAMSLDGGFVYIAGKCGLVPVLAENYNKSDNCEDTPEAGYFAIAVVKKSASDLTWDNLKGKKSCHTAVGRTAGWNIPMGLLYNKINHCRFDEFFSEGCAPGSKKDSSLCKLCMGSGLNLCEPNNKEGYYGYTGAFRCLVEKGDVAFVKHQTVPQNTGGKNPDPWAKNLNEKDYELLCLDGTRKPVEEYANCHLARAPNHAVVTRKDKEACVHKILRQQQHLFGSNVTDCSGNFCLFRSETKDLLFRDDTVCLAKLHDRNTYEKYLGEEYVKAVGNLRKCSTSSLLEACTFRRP

[3] = target: T1, apo-human transferrin (apo-hTf); test: Far-UV circular dichroism titration of apo-hTf, secondary structure content
Method in brief: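 Apo-hTf (4.0×10−7 mol L−1) in 2 mM Tris-HCl pH 7.4 was titrated with a 1.0×10−3 mol L−1 stock of test compound in Tris-HCl/2% DMSO, to final 0–2.4×10−6 mol L−1. Far-UV CD was recorded from 190–250 nm under nitrogen in a 1.0 cm cell: six scans at 100 nm/min. Baseline was buffer ± DMSO at room temperature. α-Helix was derived from MRE at 208 nm; β-sheet and random coil by the CD-RRG method.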

[4] = target: T1, apo-human transferrin (apo-hTf); test: Thermodynamic parameters of apo-hTf complex formation; assay type: binding
Method in brief: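 Ksv values were obtained from apo-hTf fluorescence quenching at pH 7.4 at 296, 303, 310 and 317 K. ΔH°, ΔS° and ΔG° were derived from linear regression of ln(Ksv) vs 1/T (Van't Hoff equation).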

[5] = target: T1, apo-human transferrin (apo-hTf); test: Fluorescence quenching of apo-hTf; assay type: binding; conditions: for biomolecular quenching rate constant kq: kq=Ksv/τ0; for Stern-Volmer quenching constant Ksv / number of binding sites n: pH 7.4; for quenching association constant Ka: pH 7.4, modified Stern-Volmer
Method in brief: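 Intrinsic fluorescence of apo-hTf in Tris-HCl pH 7.4 was titrated with test compound (Tris-HCl/2% DMSO). Conditions: excitation 280 nm, emission 290–500 nm, slits 10/5 nm, 1.0 cm quartz cell, at 296, 303, 310 and 317 K, triplicate titrations. Intensities were corrected for inner filter effect using absorbances at excitation and emission wavelengths. Ksv came from Stern-Volmer plots of F0/F vs [Q]; kq = Ksv/τ0 (τ0 ~1.0×10−8); Ka and n came from the modified Stern-Volmer equation.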

[6] = target: T1, apo-human transferrin (apo-hTf); test: Fluorescence resonance energy transfer; assay type: binding
Method in brief: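 Emission spectrum of 1.0×10−5 mol L−1 apo-hTf and absorption spectrum of 1.0×10−5 mol L−1 test compound were recorded in 20 mM Tris-HCl pH 7.4 at room temperature, 260–450 nm, and their spectral overlap determined. E was calculated from apo-hTf fluorescence without and with equimolar test compound. R0 and donor–acceptor distance r came from Förster equations.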

[7] = test system: human breast adenocarcinoma cell line, MCF-7; test: MTT cell viability assay on MCF-7, 72 h exposure; assay type: cell-based; conditions: MCF-7, 72 h of exposure
Method in brief: as §1

For `[Cl-].[Cl-].[Hf+4].c1cc[cH-]c1.c1cc[cH-]c1` [Cp2HfCl2], the IC50 [1] was 564 µM, the “Ka at 280 nm” value ([2]; absorbance at 280 nm) was 2110 M⁻¹ and the “Association constants, Ka, 280 nm” value ([2]; absorbance of apo-hTf at 280 nm, pH 7.4) was 2.11 10^3 M^−1. For the same compound, the “other secondary structure content of apo-hTf” value ([3]; compound concentration 0.4 (M)) was 19.1%, the “random coil content of apo-hTf” value ([3]; compound concentration 0.4 (M)) was 33.7% and the “α-helix content of apo-hTf” value ([3]; compound concentration 0.4 (M)) was 29.7%. The “β-sheet content of apo-hTf” value ([3]; compound concentration 0.4 (M)) was 17.5%, the “other secondary structure content of apo-hTf” value ([3]; compound concentration 0.8 (M)) was 19.1% and the “random coil content of apo-hTf” value ([3]; compound concentration 0.8 (M)) was 33.8%. For the same compound, the “α-helix content of apo-hTf” value ([3]; compound concentration 0.8 (M)) was 29.5%, the “β-sheet content of apo-hTf” value ([3]; compound concentration 0.8 (M)) was 17.6% and the “other secondary structure content of apo-hTf” value ([3]; compound concentration 1.2 (M)) was 19.2%. For the same compound, the “random coil content of apo-hTf” value ([3]; compound concentration 1.2 (M)) was 33.8%, the “α-helix content of apo-hTf” value ([3]; compound concentration 1.2 (M)) was 29.3% and the “β-sheet content of apo-hTf” value ([3]; compound concentration 1.2 (M)) was 17.7%. For the same compound, the “other secondary structure content of apo-hTf” value ([3]; compound concentration 1.6 (M)) was 19.1%, the “random coil content of apo-hTf” value ([3]; compound concentration 1.6 (M)) was 34% and the “α-helix content of apo-hTf” value ([3]; compound concentration 1.6 (M)) was 29.1%. For the same compound, the “β-sheet content of apo-hTf” value ([3]; compound concentration 1.6 (M)) was 17.8%, the “other secondary structure content of apo-hTf” value ([3]; compound concentration 2 (M)) was 19.1% and the “random coil content of apo-hTf” value ([3]; compound concentration 2 (M)) was 34%. The “α-helix content of apo-hTf” value ([3]; compound concentration 2 (M)) was 29%, the “β-sheet content of apo-hTf” value ([3]; compound concentration 2 (M)) was 17.9% and the “other secondary structure content of apo-hTf” value ([3]; compound concentration 2.4 (M)) was 19.2%. For the same compound, the “random coil content of apo-hTf” value ([3]; compound concentration 2.4 (M)) was 34.1%, the “α-helix content of apo-hTf” value ([3]; compound concentration 2.4 (M)) was 28.7% and the “β-sheet content of apo-hTf” value ([3]; compound concentration 2.4 (M)) was 18%. The “∆G°” value ([4]; 296 K) was -4.443 kcal/mol, the “∆G°” value ([4]; 303 K) was -4.45 kcal/mol and the “∆G°” value ([4]; 310 K) was -4.46 kcal/mol. The “∆G°” value ([4]; 317 K) was -4.469 kcal/mol, the “∆H°” value ([4]; pH 7.4, from Ksv at 296-317 K) was -4.08 kcal/mol and the “∆S°” value ([4]; pH 7.4, from Ksv at 296-317 K) was 5.13 J/mol K. For the same compound, the “biomolecular quenching rate constant kq” value ([5]; 296 K) was 1.97e+11 M⁻¹ s⁻¹, the “Stern-Volmer quenching constant Ksv” value ([5]; 296 K) was 1970 M⁻¹ and the “number of binding sites n” value ([5]; 296 K) was 1.15. For the same compound, the “quenching association constant Ka” value ([5]; 296 K) was 8900 M⁻¹, the “biomolecular quenching rate constant kq” value ([5]; 303 K) was 1.57e+11 M⁻¹ s⁻¹ and the “Stern-Volmer quenching constant Ksv” value ([5]; 303 K) was 1570 M⁻¹. For the same compound, the “number of binding sites n” value ([5]; 303 K) was 1.17, the “quenching association constant Ka” value ([5]; 303 K) was 8100 M⁻¹ and the “biomolecular quenching rate constant kq” value ([5]; 310 K) was 1.36e+11 M⁻¹ s⁻¹. The “Stern-Volmer quenching constant Ksv” value ([5]; 310 K) was 1360 M⁻¹, the “number of binding sites n” value ([5]; 310 K) was 1.18 and the “quenching association constant Ka” value ([5]; 310 K) was 7500 M⁻¹. The “biomolecular quenching rate constant kq” value ([5]; 317 K) was 1.24e+11 M⁻¹ s⁻¹, the “Stern-Volmer quenching constant Ksv” value ([5]; 317 K) was 1240 M⁻¹ and the “number of binding sites n” value ([5]; 317 K) was 1.19. For the same compound, the “quenching association constant Ka” value ([5]; 317 K) was 7000 M⁻¹, the “Förster critical energy transfer distance R0” value ([6]; k^2=2/3, n=1.336, ØD=0.118) was 6.91 nm and the “binding distance r (donor-acceptor)” value ([6]; k^2=2/3, n=1.336, ØD=0.118) was 9.47 nm. For the same compound, the “efficiency of energy transfer E” value ([6]; room temperature, 1.0×10^−5 mol L^−1 each) was 0.131, the “IC50 (±SD), MCF-7” value [7] was “proliferative activity” and the “IC50 (±SD), MCF-7” value ([7]; listed as Cp^2HfCl^2) was “Proliferative”.

Reference: PMC7668563 (International journal of molecular biology (Edmond, Okla.), 2020)
